Screening results from PubChem.
PKD1 kinase inh = inhibitors of human PKD1 kinase. Q15139. PKD1 kinase fluorescence polarization assay. inhibition, % (no concentration beside the values). actives 0.056% (n = 200,000)
Arbovirus anti = antivirals against arbovirus infection | arbovirus infection cell-based antiviral screen | inhibition, % at 10 µM | actives 0.37% (n = 200,000); in the data active = inhibition above about 30%
Rad51 HR inh = Rad51 (human) homologous recombination inhibition. Q06609. hRad51 DNA strand exchange, fluorescence dequenching. inhibition, % at 10 µM. actives 0.085% (n = 200,000). AID 1385;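 active = inhibition above 40% at the single screening dose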;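 note: 0% = DMSO control wells and 100% = blanks with heterologous ssDNA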
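Test system: preformed human Rad51 ssDNA filaments. Compound dosing: single dose, 10 µM final compound. Incubation: filaments 15 min 37 °C, then compound 30 min. Technique: FRET fluorescence dequenching, excitation 485 nm, emission 520 nm. Read-out basis: percent inhibition from fluorescence, normalised to plate control and blank means. Benchmarks: plate controls and plate blanks.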
Wee1 stabilizer = inhibitors of human Wee1 degradation. P30291. actives 1.2% (n = 220,000). reporter increase, % at 5 µM. HeLa Luc-Wee1K328M stability, luciferase luminescence; 100% = proteasome inhibitor MG132 effect;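 active = activation above the mean of all tested compounds plus 3 SD, set per screening run, cut at about 8.8% in these data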;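 note: cells exposed to compound for 20 h before luminescence read; 0% = DMSO alone and 100% = MG132 at 30 µM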
L major viab = reduces viability of Leishmania major promastigotes; resazurin fluorescence viability; inhibition, % at 10 µM; actives 9% (n = 200,000); AID 1063;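 note: promastigotes grown with compound for 44 hours at 28 °C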
CHOP inh = inhibitors of CHOP induction in ER stress response; CHO-K1 CHOP-promoter luciferase, tunicamycin-induced, 15-18 h; AID 2732; actives 3.8% (n = 220,000); inhibition, % at 10 µM;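 active = compounds that reduced the stress-induced luciferase reporter signal by more than about 70% of percent inhibition, limit read from the data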;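 note: 0% = tunicamycin plus vehicle and 100% = wells without tunicamycin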
Numbers without * were called inactive; nt = no result given. Shown are actives, neighbours in structure and some others; about 12% of the full set was active somewhere. Cut-off read from the data, not from the text of the source, unless noted: active = inhibition above about 50%; inactive = the rest.

SMILES | PKD1 kinase inh | Arbovirus anti | Rad51 HR inh | Wee1 stabilizer | L major viab | CHOP inh
O=C(Cc1cccs1)Nc1cccc(-c2nc3ccccc3o2)c1 | -10 | -6 | 7 | 1 | -5 | 90*
Cc1ccccc1OCC(=O)N/N=C/C=C/c1ccccc1 | 1 | -9 | 27 | 1 | 1 | 20
C=CCNCCCOc1ccc(C)cc1Br | -8 | -15 | -7 | 0 | 94* | 1
O=C(c1ccc(Cl)c(S(=O)(=O)Nc2ccc(F)cc2)c1)N1CCN(c2ccccn2)CC1 | 1 | -6 | -5 | 0 | 18 | -8
Cc1cc(=O)c2cc3nc(-c4cccnc4)oc3c(Br)c2o1 | nt | nt | 3 | -1 | nt | -2
NC(=O)c1ccc(C(F)(F)F)n(Cc2ccc(F)c(F)c2)c1=O | -2 | 4 | 9 | 3 | 8 | 32
O=C(Nc1ccc(C2=NCCN2)cc1)c1ccc(Cl)c(C(=O)Nc2ccc(C3=NCCN3)cc2)c1 | nt | nt | 14 | 1 | nt | 7
CC(=O)C1C(c2ccc(F)cc2)C2C(C)=NN=C2CC1(C)O (configuration not stated) | 5 | 0 | nt | 5 | -3 | 7
CC(=O)c1cc(CN2CCC(N3CCC(C(=O)N4CCCC4)CC3)CC2)cs1 | 5 | 7 | -2 | 7 | 13 | -6
COc1ccc(CCN(C(=O)C(F)(F)F)C(C(=O)NC2CCCC2)c2cccs2)cc1 (configuration not stated) | -6 | -11 | -4 | 3 | 62* | 80*
CCC1(c2ccc(F)cc2)NC(=O)N(CC(=O)Nc2cc(S(=O)(=O)N(C)C)ccc2Cl)C1=O (configuration not stated) | -6 | -8 | 7 | 4 | 12 | 6
CCOC(=O)c1c(NC(=O)C2C3C=CC(C3)C2C(=O)O)sc2c1CCC(CC)C2 (configuration not stated) | 8 | -27 | 3 | -3 | -6 | 72*
COC(=O)CC/C(C)=N\Nc1ccc([N+](=O)[O-])cc1[N+](=O)[O-] | 8 | 4 | -10 | 0 | -7 | 75*
C=CC[n+]1c(-c2ccc(OC)cc2)csc1NNC(=O)Nc1ccccc1 | -2 | 22 | 5 | -3 | 7 | 52
CCOc1ccc(-c2nnc(-c3ccncc3)o2)cc1OCC | -1 | 3 | -15 | 2 | 78* | 30
CC1CC(C)(C)N2C(=O)C3(Nc4ccccc4S3)c3cccc1c32 (configuration not stated) | -2 | -23 | 0 | 1 | 32 | 91*
CCc1ccc(-c2nnn(CCC(=O)OC)n2)cc1 | -2 | 0 | 1 | 1 | -9 | 75*
O=C(COC(=O)CNC(=O)c1ccc(Br)o1)Nc1ccccc1OC(F)F | -10 | 9 | -3 | 3 | 0 | 28
Cc1cc([N+](=O)[O-])cnc1Sc1nccn1C | 0 | 4 | nt | 0 | -4 | 12
C=CCN(CC=C)CCOc1ccccc1 | -11 | -2 | 6 | -4 | 54* | 6
CCc1ccccc1NC(=O)C1C(c2ccccc2)C1(Cl)Cl (configuration not stated) | -8 | -5 | 2 | -1 | 50* | 39
CCOP(=O)(OCC)C(Nc1cccc(C(F)(F)F)c1)c1ccc(Br)cc1 (configuration not stated) | 8 | 20 | 1 | 4 | 99* | 35
O=C(c1ccc(Cl)c([N+](=O)[O-])c1)N1CCN(Cc2ccc3c(c2)OCO3)CC1 | 5 | 1 | -4 | 2 | 82* | 10
FC(F)(F)c1cc(-c2ccco2)nc(NCc2cccs2)n1 | 3 | 7 | 3 | 0 | 7 | -24
O=C1N=C2SCCN2/C1=C\c1ccccc1Cl | -1 | 8 | 5 | -1 | 100* | 25
CCCc1c(C(=O)Nc2ccc(F)cc2F)cnn1-c1ccccc1 | nt | nt | -5 | 6 | nt | 29
COc1ccc(N(CCCN2C(=O)c3cccc4cccc(c34)C2=O)C(=O)c2ccncc2)cc1 | -6 | 2 | 0 | 2 | 69* | -7
Cc1ccc2[nH]cc(C(=O)CCl)c2c1 | 8 | -39 | nt | 2 | 81* | 47
COc1ccc(N(CC(=O)Nc2cccc(SC)c2)S(C)(=O)=O)cc1 | -5 | 4 | 3 | 9.2* | 4 | -34
COc1cc(C=C2C(=O)OC(c3ccccc3)OC2=O)cc(Br)c1O (configuration not stated) | -3 | 3 | 8 | -3 | 4 | -13
